According to ChEMBL document CHEMBL3525907, “Studies on the metabolism and biological activity of the epimers of sulindac” (Drug Metab Dispos, 2011):
One block for each compound: values may come before it. Calls of active or inactive are those of the source. The rule behind the calls is not given here.

Experiments:
[1] = target: T1, Methionine-R-sulfoxide reductase B1 (Rattus norvegicus, UniProt Q52KJ8); assay: Drug metabolism in rat liver S100 fraction assessed as MSRB1-mediated DABS-Met formation measured per mg of protein at 200 uM by HPLC analysis; assay type: ADME, tissue-based
T1 sequence (Q52KJ8 whole entry): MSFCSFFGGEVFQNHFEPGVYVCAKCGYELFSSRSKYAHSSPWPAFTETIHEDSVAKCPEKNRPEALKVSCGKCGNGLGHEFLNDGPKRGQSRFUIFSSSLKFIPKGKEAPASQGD
Procedure, shortened: (§1)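 Fractions (S-100, 30–70% ammonium sulfate cut) from rat liver purification; aliquots incubated with 200 μM (R)-sulindac or 200 μM DABS-R-Met(o) in 100 mM Tris pH 7.4 with 15 mM DTT or Trx system (1 mM NADPH, TrxB, TrxA), 37°C. Stopped with acetonitrile; C18 HPLC, sulindac sulfide at 330 nm, DABS-Met at 436 nm. Specific activity as nmol product/mg protein/h.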

[2] = target: T1, Methionine-R-sulfoxide reductase B1; assay: Drug metabolism in rat liver ammonium sulfate fraction assessed as MSRB1-mediated DABS-Met formation measured per mg of protein at 200 uM by HPLC analysis; assay type: ADME, tissue-based; procedure, shortened: as §1
[3] = target: T1, Methionine-R-sulfoxide reductase B1; assay: Drug metabolism in rat liver DEAE fraction assessed as MSRB1-mediated DABS-Met formation measured per mg of protein at 200 uM by HPLC analysis; assay type: ADME, tissue-based
Procedure, shortened: (§2)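 Rat liver purification fractions (DEAE, G50 peak) assayed with 200 μM DABS-R-Met(o) in 100 mM Tris pH 7.4, DTT (15 mM) or Trx system (1 mM NADPH, TrxB, TrxA) as reductant, 37°C; acetonitrile stop; DABS-Met resolved on C18 HPLC, absorbance 436 nm; activity per mg protein, expressed as purification factor.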

[4] = target: T1, Methionine-R-sulfoxide reductase B1; assay: Drug metabolism in rat liver G50 fraction assessed as MSRB1-mediated DABS-Met formation measured per mg of protein at 200 uM by HPLC analysis; assay type: ADME, tissue-based; procedure, shortened: as §2
[5] = target: T1, Methionine-R-sulfoxide reductase B1; assay: Activity of MSRB1 in rat liver S100 fraction assessed as enzyme-mediated drug metabolism measured per mg of protein at 200 uM by HPLC analysis; assay type: ADME
Procedure, shortened: (§3)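 Fractions from rat liver reductase purification (S-100, 30–70% ammonium sulfate cut, DEAE pool, G50 gel filtration) incubated with 200 μM (R)-sulindac in 100 mM Tris pH 7.4 with 15 mM DTT, 37°C, 100 μl; stopped with acetonitrile; sulindac sulfide quantified by C18 HPLC at 330 nm; specific activity as nmol product/mg protein/h.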

[6] = target: T1, Methionine-R-sulfoxide reductase B1; assay: Activity of MSRB1 in rat liver ammonium sulfate fraction assessed as enzyme-mediated drug metabolism measured per mg of protein at 200 uM by HPLC analysis; assay type: ADME; procedure, shortened: as §3
[7] = target: T1, Methionine-R-sulfoxide reductase B1; assay: Activity of MSRB1 in rat liver DEAE fraction assessed as enzyme-mediated drug metabolism measured per mg of protein at 200 uM by HPLC analysis; assay type: ADME; procedure, shortened: as §3
[8] = target: T1, Methionine-R-sulfoxide reductase B1; assay: Activity of MSRB1 in rat liver G50 fraction assessed as enzyme-mediated drug metabolism measured per mg of protein at 200 uM by HPLC analysis; assay type: ADME; procedure, shortened: as §3
[9] = system: Liver microsome; assay: Drug metabolism in rat liver microsomes at […] after 60 mins by HPLC analysis; assay type: ADME; settings: 1 h
Procedure, shortened: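 Uninduced rat liver microsomes (100,000g pellet, washed), 20–80 μg protein, incubated with 20 nmol sulindac epimer in 100 μl 100 mM potassium phosphate pH 7.4 with NADPH-regenerating system (1.5 mM NADPH, 5 mM glucose 6-phosphate, G6PDH, 5 mM MgCl2), 60 min, 37°C. Stopped with 3 volumes acetonitrile; sulfone quantified by C18 HPLC. Six rat preparations.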

[10] = Drug metabolism in rat liver cytosolic fraction at 20 nM after 60 mins by HPLC analysis; assay type: ADME, tissue-based; settings: cytosol, 1 h
[11] = target: Cytochrome P450 1A1 (Rattus norvegicus, UniProt P00185); assay: Drug metabolism assessed as rat recombinant CYP1A1-mediated sulindac sulfone formation measured per pmol of protein at 500 uM after 90 mins by HPLC analysis; assay type: ADME; settings: recombinant enzyme, 1.5 h
Procedure, shortened: (§4)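 Recombinant rat or human P450 Supersomes (some with cytochrome b5, variable reductase) incubated with (R)-sulindac at 500 μM or (S)-sulindac at 200 μM plus NADPH-regenerating system in 100 mM potassium phosphate pH 7.4 at 37°C, linear up to 90 min; acetonitrile stop; sulfone by C18 HPLC at 330 nm; ≥3 runs; pmol/pmol enzyme/h, mean ± S.E.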

[12] = target: Cytochrome P450 1A2 (Rattus norvegicus, UniProt P04799); assay: Drug metabolism assessed as rat recombinant CYP1A2-mediated sulindac sulfone formation measured per pmol of protein at 500 uM after 90 mins by HPLC analysis; assay type: ADME; settings: recombinant enzyme, 1.5 h; procedure, shortened: as §4
[13] = target: Cytochrome P450 1A2 (Homo sapiens, UniProt P05177); assay: Drug metabolism assessed as human recombinant CYP1A2-mediated sulindac sulfone formation measured per pmol of protein at 500 uM after 90 mins by HPLC analysis; assay type: ADME; settings: recombinant enzyme, 1.5 h; procedure, shortened: as §4
[14] = target: Cytochrome P450 1B1 (Homo sapiens, UniProt Q16678); assay: Drug metabolism assessed as human recombinant CYP1B1-mediated sulindac sulfone formation measured per pmol of protein at 500 uM after 90 mins by HPLC analysis; assay type: ADME; settings: recombinant enzyme, 1.5 h; procedure, shortened: as §4
[15] = target: Cytochrome P450 3A4 (Homo sapiens, UniProt P08684); assay: Drug metabolism assessed as human recombinant CYP3A4-mediated sulindac sulfone formation measured per pmol of protein at 500 uM after 90 mins by HPLC analysis; assay type: ADME; settings: recombinant enzyme, 1.5 h; procedure, shortened: as §4
[16] = target: Cytochrome P450 3A2 (Rattus norvegicus, UniProt P05183); assay: Drug metabolism assessed as rat recombinant CYP3A2-mediated sulindac sulfone formation measured per pmol of protein at 500 uM after 90 mins by HPLC analysis; assay type: ADME; settings: recombinant enzyme, 1.5 h; procedure, shortened: as §4
[17] = target: Cytochrome P450 2B1 (Rattus norvegicus, UniProt P00176); assay: Drug metabolism assessed as rat recombinant CYP2B1-mediated sulindac sulfone formation measured per pmol of protein at 500 uM after 90 mins by HPLC analysis; assay type: ADME; settings: recombinant enzyme, 1.5 h; procedure, shortened: as §4
[18] = target: Cytochrome P450 2C8 (Homo sapiens, UniProt P10632); assay: Drug metabolism assessed as human recombinant CYP2C8-mediated sulindac sulfone formation measured per pmol of protein at 500 uM after 90 mins by HPLC analysis; assay type: ADME; settings: recombinant enzyme, 1.5 h; procedure, shortened: as §4
[19] = target: Cytochrome P450 2C9 (Homo sapiens, UniProt P11712); assay: Drug metabolism assessed as human recombinant CYP2C9-mediated sulindac sulfone formation measured per pmol of protein at 500 uM after 90 mins by HPLC analysis; assay type: ADME; settings: recombinant enzyme, 1.5 h; procedure, shortened: as §4
[20] = target: Cytochrome P450 2C19 (Homo sapiens, UniProt P33261); assay: Drug metabolism assessed as human recombinant CYP2C19-mediated sulindac sulfone formation measured per pmol of protein at 500 uM after 90 mins by HPLC analysis; assay type: ADME; settings: recombinant enzyme, 1.5 h; procedure, shortened: as §4
[21] = target: Cytochrome P450 2D6 (Homo sapiens, UniProt P10635); assay: Drug metabolism assessed as human recombinant CYP2D6-mediated sulindac sulfone formation measured per pmol of protein at 500 uM after 90 mins by HPLC analysis; assay type: ADME; settings: recombinant enzyme, 1.5 h; procedure, shortened: as §4
[22] = Drug metabolism in human HepG2 cells assessed as induction of cytochrome P450-mediated sulindac sulfone formation at 125 uM preincubated for 2 to 24 hrs followed by compound-washout and fresh compound addition measured after 1 hr by HPLC analysis; assay type: ADME, cell-based; settings: hepg2, 1 h
Procedure, shortened: (§5)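 HepG2 cells in MEM/10% FBS grown to 80% confluence, pretreated 2–24 h with 125 μM (R)- or (S)-sulindac at 37°C, 5% CO2; washed with PBS, then 200 μM (R)- or (S)-sulindac in fresh medium for 1 h at 37°C; medium mixed with 3 volumes acetonitrile and analysed by HPLC for sulfone.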

[23] = Activity of cytochrome P450 in human HepG2 cells assessed as enzyme-mediated drug metabolism at 125 uM preincubated for 2 to 24 hrs followed by compound-washout and fresh compound addition measured after 1 hr by HPLC analysis; assay type: ADME, cell-based; settings: hepg2, 1 h; procedure, shortened: as §5
[24] = Drug metabolism assessed as Escherichia coli MSRB-mediated reduced product formation; assay type: ADME
[25] = target: Methionine-R-sulfoxide reductase B2, mitochondrial (Homo sapiens, UniProt Q9Y3D2); assay: Drug metabolism assessed as human MSRB2-mediated reduced product formation; assay type: ADME
[26] = target: Methionine-R-sulfoxide reductase B3 (Homo sapiens, UniProt Q8IXL7); assay: Drug metabolism assessed as human MSRB3-mediated reduced product formation; assay type: ADME
[27] = target: T1, Methionine-R-sulfoxide reductase B1; assay: Drug metabolism in rat liver S100 fraction assessed as MSRB1-mediated reduced product formation measured per mg of protein at 200 uM by HPLC analysis; assay type: ADME, tissue-based; procedure, shortened: as §1
[28] = target: T1, Methionine-R-sulfoxide reductase B1; assay: Drug metabolism in rat liver ammonium sulfate fraction assessed as MSRB1-mediated reduced product formation measured per mg of protein at 200 uM by HPLC analysis; assay type: ADME, tissue-based; procedure, shortened: as §1
[29] = target: T1, Methionine-R-sulfoxide reductase B1; assay: Drug metabolism in rat liver DEAE fraction assessed as MSRB1-mediated reduced product formation measured per mg of protein at 200 uM by HPLC analysis; assay type: ADME, tissue-based; procedure, shortened: as §3
[30] = target: T1, Methionine-R-sulfoxide reductase B1; assay: Drug metabolism in rat liver G50 fraction assessed as MSRB1-mediated reduced product formation measured per mg of protein at 200 uM by HPLC analysis; assay type: ADME, tissue-based; procedure, shortened: as §3
[31] = system: MRC5; assay: Cytoprotective activity in TBHP-induced human MRC5 cells at 500 uM incubated for 48 hrs prior to TBHP-challenge measured after 2 hrs; assay type: functional, cell-based
Procedure, shortened: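 Normal lung cells preincubated 48 h with 500 μM (R)- or (S)-sulindac or no drug, then challenged with TBHP; viability expressed as percent of cells not exposed to TBHP; mean and S.E. of five repeats; p < 0.05 versus no-drug controls.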

[32] = system: A549; assay: Potentiation of TBHP-induced cytotoxicity in human A549 cells at 500 uM incubated for 48 hrs prior to TBHP-challenge measured after 2 hrs; assay type: functional, cell-based
[33] = system: Zone of skin; assay: Drug metabolism in Sprague-Dawley rat skin assessed as sulindac sulfone formation at 2 mg, ip after 0.5 to 4 hrs by HPLC analysis; settings: in vivo
[34] = system: Zone of skin; assay: Drug metabolism in Sprague-Dawley rat skin assessed as sulindac sulfide formation at 2 mg, ip after 0.5 to 4 hrs by HPLC analysis; settings: in vivo
[35] = system: Liver; assay: Drug metabolism in Sprague-Dawley rat liver assessed as sulindac sulfone formation at 2 mg, ip after 0.5 to 4 hrs by HPLC analysis; settings: in vivo
[36] = system: Liver; assay: Drug metabolism in Sprague-Dawley rat liver assessed as sulindac sulfide formation at 2 mg, ip after 0.5 to 4 hrs by HPLC analysis; settings: in vivo
[37] = system: Plasma; assay: Drug metabolism in Sprague-Dawley rat plasma assessed as sulindac sulfone formation at 2 mg, ip after 0.5 to 4 hrs by HPLC analysis; settings: in vivo
[38] = system: Plasma; assay: Drug metabolism in Sprague-Dawley rat plasma assessed as sulindac sulfide formation at 2 mg, ip after 0.5 to 4 hrs by HPLC analysis; settings: in vivo
[39] = system: Liver microsome; assay: Drug metabolism in rat liver microsomes assessed as sulindac sulfone formation at 200 µM after 60 mins by HPLC analysis in presence of NADPH; settings: 1 h

Sequence of Cytochrome P450 2C9 (P11712 whole entry): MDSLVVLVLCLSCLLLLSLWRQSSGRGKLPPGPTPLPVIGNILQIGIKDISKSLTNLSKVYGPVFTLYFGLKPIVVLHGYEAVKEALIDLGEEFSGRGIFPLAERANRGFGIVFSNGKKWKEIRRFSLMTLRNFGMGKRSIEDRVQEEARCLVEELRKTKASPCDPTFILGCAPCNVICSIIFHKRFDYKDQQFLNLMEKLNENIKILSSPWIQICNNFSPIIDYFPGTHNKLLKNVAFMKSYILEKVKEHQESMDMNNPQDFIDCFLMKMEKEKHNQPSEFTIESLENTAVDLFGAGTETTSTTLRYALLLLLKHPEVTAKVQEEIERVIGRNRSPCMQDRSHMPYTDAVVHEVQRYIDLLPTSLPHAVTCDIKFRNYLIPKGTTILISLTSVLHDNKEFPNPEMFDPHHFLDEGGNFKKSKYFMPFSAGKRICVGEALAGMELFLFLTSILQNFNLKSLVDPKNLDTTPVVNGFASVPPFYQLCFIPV
Sequence of Cytochrome P450 1A2 (Rattus norvegicus, UniProt P04799) (P04799 whole entry): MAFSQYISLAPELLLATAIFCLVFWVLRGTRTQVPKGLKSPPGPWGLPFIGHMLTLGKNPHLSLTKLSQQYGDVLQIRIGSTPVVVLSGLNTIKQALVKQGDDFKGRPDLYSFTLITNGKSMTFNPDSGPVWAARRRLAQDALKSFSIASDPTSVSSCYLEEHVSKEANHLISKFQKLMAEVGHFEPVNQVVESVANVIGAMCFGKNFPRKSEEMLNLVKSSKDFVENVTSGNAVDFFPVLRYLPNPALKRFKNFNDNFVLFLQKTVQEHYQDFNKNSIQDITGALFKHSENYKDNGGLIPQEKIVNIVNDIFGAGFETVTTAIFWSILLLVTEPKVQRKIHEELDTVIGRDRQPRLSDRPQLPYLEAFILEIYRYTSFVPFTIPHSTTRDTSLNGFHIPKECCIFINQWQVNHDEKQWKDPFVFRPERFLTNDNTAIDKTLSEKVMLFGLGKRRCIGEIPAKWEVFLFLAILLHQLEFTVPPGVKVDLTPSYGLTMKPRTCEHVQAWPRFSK
Sequence of Methionine-R-sulfoxide reductase B3 (Q8IXL7 whole entry): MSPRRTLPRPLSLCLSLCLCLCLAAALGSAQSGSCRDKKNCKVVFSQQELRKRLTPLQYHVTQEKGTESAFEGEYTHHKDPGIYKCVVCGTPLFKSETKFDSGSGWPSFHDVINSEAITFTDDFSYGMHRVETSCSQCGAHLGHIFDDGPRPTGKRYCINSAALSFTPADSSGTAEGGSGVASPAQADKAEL
Sequence of Cytochrome P450 3A2 (P05183 whole entry): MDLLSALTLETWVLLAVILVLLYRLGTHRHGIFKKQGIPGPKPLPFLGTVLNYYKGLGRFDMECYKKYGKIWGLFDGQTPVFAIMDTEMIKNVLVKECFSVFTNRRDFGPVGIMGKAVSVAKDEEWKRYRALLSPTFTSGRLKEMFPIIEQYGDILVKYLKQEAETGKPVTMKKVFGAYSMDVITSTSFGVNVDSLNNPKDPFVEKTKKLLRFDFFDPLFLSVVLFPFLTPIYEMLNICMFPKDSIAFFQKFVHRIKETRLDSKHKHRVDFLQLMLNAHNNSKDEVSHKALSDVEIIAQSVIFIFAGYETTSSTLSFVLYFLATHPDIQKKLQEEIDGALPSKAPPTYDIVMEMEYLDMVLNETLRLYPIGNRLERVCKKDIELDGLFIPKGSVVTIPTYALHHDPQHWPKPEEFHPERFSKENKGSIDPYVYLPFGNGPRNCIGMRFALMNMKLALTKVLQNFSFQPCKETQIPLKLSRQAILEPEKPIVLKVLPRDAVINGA
Sequence of Cytochrome P450 1A1 (P00185 whole entry): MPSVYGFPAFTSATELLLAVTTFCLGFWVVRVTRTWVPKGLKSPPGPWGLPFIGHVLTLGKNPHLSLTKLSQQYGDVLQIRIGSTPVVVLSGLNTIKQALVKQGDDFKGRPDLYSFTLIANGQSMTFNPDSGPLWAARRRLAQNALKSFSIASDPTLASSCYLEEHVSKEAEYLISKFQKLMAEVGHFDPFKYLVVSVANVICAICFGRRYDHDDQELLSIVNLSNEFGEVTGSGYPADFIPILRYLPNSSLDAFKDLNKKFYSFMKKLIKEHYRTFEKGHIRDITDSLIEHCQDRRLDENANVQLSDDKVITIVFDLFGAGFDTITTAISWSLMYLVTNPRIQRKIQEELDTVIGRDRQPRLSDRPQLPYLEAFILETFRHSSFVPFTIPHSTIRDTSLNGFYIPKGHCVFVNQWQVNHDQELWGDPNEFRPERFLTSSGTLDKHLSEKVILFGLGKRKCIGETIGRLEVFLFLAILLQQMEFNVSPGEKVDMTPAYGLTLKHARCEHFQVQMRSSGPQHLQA
Sequence of Cytochrome P450 2D6 (P10635 whole entry): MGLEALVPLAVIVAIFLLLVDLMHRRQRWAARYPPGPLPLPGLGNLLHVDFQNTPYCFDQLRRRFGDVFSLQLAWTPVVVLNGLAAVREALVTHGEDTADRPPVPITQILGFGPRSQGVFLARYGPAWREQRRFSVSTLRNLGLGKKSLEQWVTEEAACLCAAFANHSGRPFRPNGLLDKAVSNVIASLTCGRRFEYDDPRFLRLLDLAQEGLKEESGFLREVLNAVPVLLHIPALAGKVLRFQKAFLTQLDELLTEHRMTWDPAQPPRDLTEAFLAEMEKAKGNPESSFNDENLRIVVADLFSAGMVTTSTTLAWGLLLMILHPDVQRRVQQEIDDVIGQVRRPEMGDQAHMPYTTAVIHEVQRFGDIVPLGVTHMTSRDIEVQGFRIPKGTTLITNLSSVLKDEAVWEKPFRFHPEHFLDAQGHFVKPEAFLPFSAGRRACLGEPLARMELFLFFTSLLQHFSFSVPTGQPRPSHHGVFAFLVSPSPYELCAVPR
Sequence of Cytochrome P450 1A2 (Homo sapiens, UniProt P05177) (P05177 whole entry): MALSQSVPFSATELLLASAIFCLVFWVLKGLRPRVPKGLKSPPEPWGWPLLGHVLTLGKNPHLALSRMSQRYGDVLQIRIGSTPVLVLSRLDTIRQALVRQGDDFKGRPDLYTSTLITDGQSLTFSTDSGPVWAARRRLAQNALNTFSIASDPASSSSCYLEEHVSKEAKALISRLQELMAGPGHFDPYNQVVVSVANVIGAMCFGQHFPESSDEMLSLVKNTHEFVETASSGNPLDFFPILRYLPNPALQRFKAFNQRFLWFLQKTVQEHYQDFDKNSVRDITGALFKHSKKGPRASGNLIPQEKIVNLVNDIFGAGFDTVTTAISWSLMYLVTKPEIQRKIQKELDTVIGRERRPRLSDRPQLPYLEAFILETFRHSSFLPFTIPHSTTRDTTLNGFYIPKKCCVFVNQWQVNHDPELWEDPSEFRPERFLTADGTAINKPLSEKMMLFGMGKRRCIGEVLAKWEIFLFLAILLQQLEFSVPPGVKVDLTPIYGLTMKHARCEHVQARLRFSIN
Sequence of Cytochrome P450 1B1 (Q16678 whole entry): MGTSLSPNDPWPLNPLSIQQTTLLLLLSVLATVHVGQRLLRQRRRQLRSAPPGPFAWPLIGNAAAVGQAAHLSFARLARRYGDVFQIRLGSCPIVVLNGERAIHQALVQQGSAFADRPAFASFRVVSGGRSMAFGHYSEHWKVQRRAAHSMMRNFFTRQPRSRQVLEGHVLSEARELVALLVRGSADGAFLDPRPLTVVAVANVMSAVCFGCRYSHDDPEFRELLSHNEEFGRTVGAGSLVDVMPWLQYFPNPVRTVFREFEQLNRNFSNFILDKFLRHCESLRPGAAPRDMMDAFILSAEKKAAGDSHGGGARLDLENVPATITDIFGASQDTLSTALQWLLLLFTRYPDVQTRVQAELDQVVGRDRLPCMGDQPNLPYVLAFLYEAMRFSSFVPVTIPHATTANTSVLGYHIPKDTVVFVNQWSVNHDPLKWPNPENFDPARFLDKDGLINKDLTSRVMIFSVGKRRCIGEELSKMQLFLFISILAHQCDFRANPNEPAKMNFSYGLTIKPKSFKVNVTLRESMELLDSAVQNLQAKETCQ
Sequence of Cytochrome P450 2C19 (P33261 whole entry): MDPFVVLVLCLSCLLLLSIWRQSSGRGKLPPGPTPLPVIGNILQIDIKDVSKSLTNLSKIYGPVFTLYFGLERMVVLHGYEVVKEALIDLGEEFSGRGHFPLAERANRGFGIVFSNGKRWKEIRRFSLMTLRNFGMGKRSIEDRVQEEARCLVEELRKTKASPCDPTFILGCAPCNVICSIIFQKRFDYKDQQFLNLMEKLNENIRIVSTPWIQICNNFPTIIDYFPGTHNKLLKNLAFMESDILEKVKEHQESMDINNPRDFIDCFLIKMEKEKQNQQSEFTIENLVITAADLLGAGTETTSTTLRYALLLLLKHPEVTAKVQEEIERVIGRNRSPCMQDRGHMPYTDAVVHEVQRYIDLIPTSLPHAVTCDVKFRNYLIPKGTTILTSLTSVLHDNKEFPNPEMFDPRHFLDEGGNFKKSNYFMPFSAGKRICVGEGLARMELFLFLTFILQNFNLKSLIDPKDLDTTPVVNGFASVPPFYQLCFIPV
Sequence of Cytochrome P450 3A4 (P08684 whole entry): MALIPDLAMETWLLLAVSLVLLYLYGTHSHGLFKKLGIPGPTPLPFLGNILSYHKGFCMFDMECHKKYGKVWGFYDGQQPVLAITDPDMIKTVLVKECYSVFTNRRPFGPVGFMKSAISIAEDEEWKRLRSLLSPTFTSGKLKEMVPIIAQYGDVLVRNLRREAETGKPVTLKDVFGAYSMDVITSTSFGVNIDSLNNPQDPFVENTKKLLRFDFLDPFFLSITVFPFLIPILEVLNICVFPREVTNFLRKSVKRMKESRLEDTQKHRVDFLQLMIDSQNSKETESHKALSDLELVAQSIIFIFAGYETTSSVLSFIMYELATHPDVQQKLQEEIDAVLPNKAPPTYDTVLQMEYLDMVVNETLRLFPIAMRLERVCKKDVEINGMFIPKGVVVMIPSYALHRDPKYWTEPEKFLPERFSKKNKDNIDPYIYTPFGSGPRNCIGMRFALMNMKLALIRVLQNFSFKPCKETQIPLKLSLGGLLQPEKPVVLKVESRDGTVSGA
Sequence of Methionine-R-sulfoxide reductase B2, mitochondrial (Q9Y3D2 whole entry): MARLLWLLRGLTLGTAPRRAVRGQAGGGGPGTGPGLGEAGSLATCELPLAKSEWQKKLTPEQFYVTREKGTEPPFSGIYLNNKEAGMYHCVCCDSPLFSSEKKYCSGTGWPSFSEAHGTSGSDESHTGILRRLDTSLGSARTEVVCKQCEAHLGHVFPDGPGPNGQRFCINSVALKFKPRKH

Drug metabolism [1]: metabolite_detected | Drug metabolism [2]: metabolite_detected | Drug metabolism [3]: metabolite_detected | Drug metabolism [4]: metabolite_detected
Structure (SMILES): CN(C)c1ccc(/N=N/c2ccc(S(=O)(=O)N[C@@H](CC[S@@+](C)[O-])C(=O)O)cc2)cc1

Drug metabolism [5]: metabolite_detected | Drug metabolism [6]: metabolite_detected | Drug metabolism [7]: metabolite_detected | Drug metabolism [8]: metabolite_detected
Structure (SMILES): CSCC[C@H](NS(=O)(=O)c1ccc(/N=N/c2ccc(N(C)C)cc2)cc1)C(=O)O

Drug metabolism [9]: metabolite_not_detected | Drug metabolism [10]: metabolite_not_detected | Drug metabolism [11]: 380 pmol/h | Drug metabolism [12]: 460 pmol/h | Drug metabolism [13]: 130 pmol/h | Drug metabolism [14]: 73 pmol/h | Drug metabolism [15]: 47 pmol/h | Drug metabolism [16]: metabolite_not_detected | Drug metabolism [17]: metabolite_not_detected | Drug metabolism [18]: metabolite_not_detected | Drug metabolism [19]: metabolite_not_detected | Drug metabolism [20]: metabolite_not_detected | Drug metabolism [21]: metabolite_not_detected | Drug metabolism [22]: metabolite_detected | Drug metabolism [23]: metabolite_detected | Drug metabolism [24]: metabolite_not_detected | Drug metabolism [25]: metabolite_not_detected | Drug metabolism [26]: metabolite_not_detected | Drug metabolism [27]: 4.2 nmol/h | Drug metabolism [28]: 5.6 nmol/h | Drug metabolism [29]: 32.6 nmol/h | Drug metabolism [30]: 1160 nmol/h | Drug metabolism [33]: metabolite_detected | Drug metabolism [34]: metabolite_detected | Drug metabolism [35]: metabolite_detected | Drug metabolism [36]: metabolite_detected | Drug metabolism [37]: metabolite_detected | Drug metabolism [38]: metabolite_detected | Drug metabolism [39]: metabolite_detected
Structure (SMILES): CC1=C(CC(=O)O)c2cc(F)ccc2/C1=C\c1ccc([S+](C)[O-])cc1 (single isomer, unassigned)
Activity [31]: Active | Activity [32]: Active
